The source made the active and inactive calls. The rule behind the calls is not given here.
How the values were obtained:
[1] = system: MT4; test: Antiviral activity against HIV1 assessed as inhibition of HIV1-induced cytopathicity in MT4 cells; type: functional, cell-based; conditions: Homo sapiens
How it was run: (§1)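 CEM and MT-4 cell cultures infected with HIV-1 or HIV-2, with compounds diluted into culture medium from DMSO stocks. Antiviral activity is read at day 4 post-infection and reported as EC50.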

[2] = system: MT4; test: Antiproliferative activity against human MT4 cell line; type: functional
How it was run: (§2)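 Cytostatic assay: compounds made up as DMSO stocks and diluted in culture medium. CC50 is the concentration that inhibits MT-4 or CEM cell proliferation by 50%.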

[3] = target: T1, CD26 (Dipeptidyl peptidase 4) (Homo sapiens, UniProt P27487); test: Inhibition of CD26-catalyzed GlyPro-pNA hydrolysis at 20 uM; conditions: CD26 (dipeptidyl peptidase 4) enzyme, probe GlyPro-pNA
T1 sequence (P27487 whole entry): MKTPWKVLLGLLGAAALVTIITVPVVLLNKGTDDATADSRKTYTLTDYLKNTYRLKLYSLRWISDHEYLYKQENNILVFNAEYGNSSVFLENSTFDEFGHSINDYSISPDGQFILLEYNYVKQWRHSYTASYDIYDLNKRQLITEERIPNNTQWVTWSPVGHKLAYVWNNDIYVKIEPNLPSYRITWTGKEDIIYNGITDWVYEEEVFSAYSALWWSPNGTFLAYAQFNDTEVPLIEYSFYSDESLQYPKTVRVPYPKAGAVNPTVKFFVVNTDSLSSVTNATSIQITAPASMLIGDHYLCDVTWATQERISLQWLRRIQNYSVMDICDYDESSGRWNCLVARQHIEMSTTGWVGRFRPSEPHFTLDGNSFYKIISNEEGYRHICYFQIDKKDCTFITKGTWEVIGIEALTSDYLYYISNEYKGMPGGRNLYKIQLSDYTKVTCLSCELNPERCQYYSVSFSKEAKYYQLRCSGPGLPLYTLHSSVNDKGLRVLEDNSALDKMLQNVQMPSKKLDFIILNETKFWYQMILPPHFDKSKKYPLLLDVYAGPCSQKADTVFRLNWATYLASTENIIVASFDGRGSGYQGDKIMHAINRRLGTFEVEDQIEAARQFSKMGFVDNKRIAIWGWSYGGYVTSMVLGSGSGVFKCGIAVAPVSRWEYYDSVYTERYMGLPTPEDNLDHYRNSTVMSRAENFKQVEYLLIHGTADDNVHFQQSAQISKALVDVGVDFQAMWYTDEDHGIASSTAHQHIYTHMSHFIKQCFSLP

[4] = target: T1, CD26 (Dipeptidyl peptidase 4); test: Inhibition of CD26-catalyzed GlyPro-pNA hydrolysis at 100 uM; conditions: CD26 (dipeptidyl peptidase 4) enzyme, probe GlyPro-pNA
[5] = target: T2, Dipeptidyl peptidase 4 (Homo sapiens, UniProt P27487); test: Conversion of prodrug to parent drug NAP-TSAO-T catalyzed by CD26 after 4 hrs; type: ADME; set-up: concentration or dose not given beside the values
T2 sequence (P27487 whole entry): as above

[6] = species on record: Bos taurus; test: Conversion of prodrug to parent drug NAP-TSAO-T catalyzed by bovin serum after 24 hrs; type: ADME, organism-based; conditions: cattle
How it was run: (§3)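 Prodrug at 50 µM incubated at 37 °C with human or bovine serum diluted in PBS (5, 2.5, 1 or 0.5%). Samples are quenched in cold methanol and centrifuged, and the supernatant is run on reverse-phase RP-8 HPLC (phosphate/heptanesulfonate pH 3.2–acetonitrile gradient). Parent compound formed is quantified at 3, 6 or 24 h.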

[7] = system: MT4; test: Antiviral activity against HIV2 assessed as inhibition of HIV2-induced cytopathicity in MT4 cells; type: functional, cell-based; how it was run: as §1
[8] = system: CCRF-CEM; test: Antiviral activity against HIV2 assessed as inhibition of HIV2-induced cytopathicity in CEM cells; type: functional, cell-based; how it was run: as §1
[9] = system: CCRF-CEM; test: Antiproliferative activity against human CEM cell line; type: functional; how it was run: as §2
[10] = system: CCRF-CEM; test: Antiviral activity against HIV1 assessed as inhibition of HIV1-induced cytopathicity in CEM cells; type: functional, cell-based; conditions: Homo sapiens; how it was run: as §1
[11] = species on record: Homo sapiens; test: Conversion of prodrug to parent drug NAP-TSAO-T catalyzed by 2.5% human serum after 6 hrs; type: ADME, organism-based; how it was run: as §3
[12] = species on record: Bos taurus; test: Conversion of prodrug to parent drug NAP-TSAO-T catalyzed by bovin serum after 6 hrs; type: ADME, organism-based; conditions: cattle; how it was run: as §3
[13] = target: T2, Dipeptidyl peptidase 4; test: Conversion of prodrug to parent drug NAP-TSAO-T catalyzed by CD26 after 24 hrs; type: ADME; set-up: concentration or dose not given beside the values
[14] = target: T2, Dipeptidyl peptidase 4; test: Conversion of prodrug to parent drug NAP-TSAO-T catalyzed by CD26 after 1 hr; type: ADME; set-up: concentration or dose not given beside the values
[15] = species on record: Homo sapiens; test: Conversion of prodrug to parent drug NAP-TSAO-T catalyzed by 2.5% human serum after 3 hrs; type: ADME, organism-based; how it was run: as §3
[16] = target: Human immunodeficiency virus type 1 reverse transcriptase (Human immunodeficiency virus 1, UniProt Q72547); test: Inhibition of recombinant HIV1 reverse transcriptase

Cc1cn(C2OC(CO[Si](C)(C)C(C)(C)C)C3(OS(=O)(=O)C=C3N)C2O[Si](C)(C)C(C)(C)C)c(=O)n(CCCNC(=O)[C@@H]2CCCN2C(=O)[C@@H](N)C(C)C)c1=O (stereo partly specified)
EC50 [1]: 0.3 µM
CC50 [2]: 11 µM
inhibition at 20 µM [3]: 50%
inhibition at 100 µM [4]: 70%
Activity [5]: 62%
Activity [6]: 50%
Activity [7]: inactive
Activity [8]: inactive
CC50 [9]: 10 µM
EC50 [10]: 0.13 µM
Activity [11]: 50%
Activity [12]: 20%
Activity [13]: 61%
Activity [14]: 37%
Activity [15]: 30%
IC50 [16]: 6.6 µM

From ChEMBL document CHEMBL1146037, “Design and discovery of a novel dipeptidyl-peptidase IV (CD26)-based prodrug approach” (J Med Chem, 2006)
